From PubChem
Apaf1 inhib: inhibitors of human Apaf-1 apoptosome, primary screen, biochemical, DEVD-Rh110 fluorescence, uHTS | Apoptotic protease-activating factor 1 (Homo sapiens), O14727 | reconstituted apoptosome caspase-3 activity | inhibition, % at 20 µM | hit rate 0.71% among 330,000 | AID 489030, 2010; active means inhibition of at least 40% at 20 µM;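 further: plate controls were DMSO wells for no effect and DEVD-CHO caspase inhibitor wells for full effect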
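System: Apoptosome proteins | Medium: Hepes pH 7.5 with detergent and BSA | Also added: Cytochrome c trigger plus (Z-DEVD)2-Rh110 caspase-3 substrate | Incubation: 30 min compound preincubation, 50 min activation, room temperature | Detection: Rhodamine 110 fluorescence at Ex 480/Em 540 nm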
PREPL inh: PREPL enzyme inhibitors, primary screen, biochemical, fluorescence polarization | Prolyl endopeptidase-like (Homo sapiens), Q4J6C6 | recombinant PREPL, fluorescence polarization activity-based probe | inhibition, % at 5.96 µM | hit rate 0.68% among 320,000 | AID 2751, 2010; in the data active means inhibition above about 43%;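 further: 0% = enzyme with DMSO and 100% = wells lacking enzyme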
PAFAH1B3 FP inh: PAFAH1B3 enzyme inhibitors, primary screen, biochemical, fluorescence polarization, human | hit rate 0.28% among 340,000 | recombinant PAFAH1B3, FP-rhodamine probe | AID 492972, 2010 | inhibition, % at 3.39 µM;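 active means inhibition above the screen-wide average of all tested compounds plus 3 SD, cut at about 25% in these data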;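 further: 0% = enzyme with DMSO only and 100% = wells lacking PAFAH1B3 protein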
Target sequence (Q15102 whole entry, looked up): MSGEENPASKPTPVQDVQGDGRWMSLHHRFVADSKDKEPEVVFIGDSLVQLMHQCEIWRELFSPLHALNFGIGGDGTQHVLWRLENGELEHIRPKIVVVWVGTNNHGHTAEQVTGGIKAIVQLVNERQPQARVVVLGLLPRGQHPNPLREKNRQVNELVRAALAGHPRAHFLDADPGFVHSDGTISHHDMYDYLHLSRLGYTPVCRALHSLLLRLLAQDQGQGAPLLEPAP
pPAFAH inh: pPAFAH enzyme inhibitors, primary screen, biochemical, fluorescence polarization, human; Platelet-activating factor acetylhydrolase (Homo sapiens), Q13093; recombinant pPAFAH, FP-rhodamine probe fluorescence polarization; inhibition, % at 3.39 µM; hit rate 1.5% among 330,000; AID 463082, 2010;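 active means inhibition above the mean inhibition across the screen plus 3 SD, cut at about 25% in these data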;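 further: inhibitors block binding of the rhodamine activity-based probe so polarization drops; 0% = enzyme with DMSO and 100% = wells lacking pPAFAH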
Target sequence (Q13093 whole entry, looked up): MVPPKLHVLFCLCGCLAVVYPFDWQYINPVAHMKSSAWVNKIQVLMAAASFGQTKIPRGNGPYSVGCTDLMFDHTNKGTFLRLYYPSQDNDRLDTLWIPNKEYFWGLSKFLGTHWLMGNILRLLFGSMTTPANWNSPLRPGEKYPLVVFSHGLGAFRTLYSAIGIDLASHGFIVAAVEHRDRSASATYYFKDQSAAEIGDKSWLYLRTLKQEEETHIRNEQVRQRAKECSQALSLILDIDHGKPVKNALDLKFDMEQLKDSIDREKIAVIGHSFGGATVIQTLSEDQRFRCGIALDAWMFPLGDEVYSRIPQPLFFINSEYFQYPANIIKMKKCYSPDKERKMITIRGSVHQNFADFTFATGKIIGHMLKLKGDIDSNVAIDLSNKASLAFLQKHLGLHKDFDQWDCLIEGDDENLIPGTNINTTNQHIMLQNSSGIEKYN
PAFAH2 FP inh: PAFAH2 enzyme inhibitors, primary screen, biochemical, fluorescence polarization, human. Platelet-activating factor acetylhydrolase 2, cytoplasmic (Homo sapiens), Q99487. recombinant PAFAH2, FP-rhodamine activity probe. inhibition, % at 3.39 µM. hit rate 0.99% among 340,000;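 active means inhibition above the mean over all tested compounds plus 3 SD, cut at about 30% in these data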;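 further: inhibitors block probe labeling of enzyme so polarization drops; 0% = enzyme with DMSO and 100% = wells lacking PAFAH2 protein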
PAFAH1B2 FP inh: PAFAH1B2 enzyme inhibitors, primary screen, biochemical, fluorescence polarization, human; Platelet-activating factor acetylhydrolase IB subunit alpha2 (Homo sapiens), P68402; recombinant PAFAH1B2, FP-rhodamine activity probe; inhibition, % at 3.39 µM; hit rate 1.2% among 340,000; AID 492953, 2010;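 active means inhibition above the mean of all tested compounds plus 3 SD, cut at about 24% in these data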;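 further: 0% = enzyme with DMSO and 100% = wells lacking PAFAH1B2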
* marks the source's active call; other numbers are inactive results; · = not tested or not shown. Hits are enriched below; roughly 3.5% of the tested compounds scored in any of these assays.

SMILES | Apaf1 inhib | PREPL inh | PAFAH1B3 FP inh | pPAFAH inh | PAFAH2 FP inh | PAFAH1B2 FP inh
Cc1cc(NC(=S)N(Cc2ccc(Br)cc2)Cc2ccc(C(=O)O)cc2)ccc1Cl | 20 | -12 | 5 | 4 | 2 | 32*
COc1cccc(C2C(C#N)=C(N)SC(c3ccccc3)C2[N+](=O)[O-])c1 (centres undefined) | 20 | 17 | 0 | 4 | 0 | 7
CC(C)OC(=O)c1cc2ccccc2[nH]1 | 1 | -3 | 0 | 11 | -3 | 4
COc1ccccc1CNS(=O)(=O)c1ccc(-c2cc(C)no2)cc1 | 45* | -3 | 8 | 4 | 0 | 1
COc1cc(/C=C2/SC(=S)N(Cc3ccccc3)C2=O)cc(Cl)c1O | · | -79 | -174 | -45 | -147 | -144
COc1ccc(-c2nnc(Nc3nc4c(OC)cccc4s3)o2)cc1 | · | 19 | 10 | 19 | 10 | 9
COc1ccccc1/C=C/C=C1N=C(/C=C/c2ccc(Cl)cc2)OC/1=O | 9 | 3 | -22 | 30* | -9 | -16
C=C(C(=O)O)C1CCC2(C)CCCC(C)(O)C2C1 (centres undefined) | -6 | -6 | 6 | 2 | 3 | 29*
CCOc1cc(N2CCOCC2)c(OCC)cc1NCC(=O)N1CCN(Cc2ccccc2)CC1 | -2 | 20 | 5 | -6 | 4 | 6
O=S1(=O)c2ccccc2N=NN1Cc1ccc(Cl)cc1 | 10 | 2 | 11 | 23 | 15 | 10
CCCc1c(-c2ccc(O)cc2)nn(-c2ccc(O)cc2)c1-c1ccc(O)cc1 | 8 | 0 | 11 | 33* | 1 | 5
CC1CCN(S(=O)(=O)c2ccc(Cl)s2)CC1 | 8 | 7 | 8 | 1 | -7 | 25*
CCOC(=O)c1c(N)sc2c1CCC(CC)C2 (centres undefined) | 8 | 8 | -1 | 26* | 5 | 3
CC(OC(=O)CCC1CCCCC1)C(=O)Nc1ccc(S(N)(=O)=O)cc1 (centres undefined) | 15 | -1 | -2 | 0 | -6 | 3
CN(C)S(=O)(=O)c1cccc(C(=O)Nc2cc(Cl)ccc2O)c1 | 2 | 6 | -3 | 4 | -3 | 24*
O=C(O)CN1C(=O)/C(=C\c2cccc(OCc3ccc(Cl)cc3Cl)c2)SC1=S | 15 | · | 1 | · | 25 | 25*
COc1ccc(OC)c(/C=N/c2oc(-c3ccco3)c(-c3ccco3)c2C#N)c1 | 13 | 6 | 5 | 30* | 11 | 5
O=C(CNc1ccc2c(c1)OCO2)N/N=C\c1ccccc1Cl | -6 | 50* | 10 | 15 | -5 | 0
CCCC(C)NC(=O)CSc1nnc2ccccn12 (centres undefined) | -6 | 7 | -3 | 0 | 2 | 3
COc1ccc(NS(=O)(=O)c2ccc(OC)c(N(C)S(=O)(=O)c3ccc(Cl)cc3)c2)cc1 | 4 | 24 | -5 | 28* | -2 | 1
CN(C)c1ccc(NC(=O)CCn2c(=S)oc3ccccc32)cc1 | 3 | 58* | -6 | 3 | 4 | 2
Cc1nc(-c2ccc(S(=O)(=O)Nc3cc(S(=O)(=O)N(C)C)ccc3C)s2)cs1 | 0 | -1 | 5 | -2 | 10 | 5
COC(=O)c1ccccc1NC(=S)N1CCN(c2ccccc2)CC1 | 13 | -3 | 14 | 0 | 3 | 9
Nc1ncc(Br)cc1S(=O)(=O)NCCC(=O)NCCc1ccc(Cl)cc1 | 3 | -11 | 2 | 5 | 2 | 26*
CC(C)c1onc(C(=O)NC(C)c2ccccc2)c1[N+](=O)[O-] (centres undefined) | -3 | 14 | 7 | 1 | 6 | 4
SMILES | Apaf1 inhib | PREPL inh | PAFAH1B3 FP inh | pPAFAH inh | PAFAH2 FP inh | PAFAH1B2 FP inh
COc1ccc(C(=O)c2sc3nc(-c4ccccc4)ccc3c2N)cc1OC | 5 | 18 | 2 | 30* | 8 | 8
COc1ccc(C(=O)c2c(C(F)(F)F)oc3c2C(=O)c2ccccc2C3=O)cc1OC | 85* | 0 | 17 | 3 | 9 | 4
FC(F)(F)c1cccc(Cc2noc(CN3CCCC(CN4CCCC4)C3)n2)c1 (centres undefined) | 6 | 15 | 7 | 7 | 2 | 3
Cc1c(C(N)=O)c(-c2ccccc2)nn1-c1ccccc1 | -1 | -4 | 1 | 1 | -6 | -1
CC1(c2ccc3ccccc3c2)NC(=O)N(CC(=O)Nc2ncccc2O)C1=O (centres undefined) | -6 | 7 | -1 | 0 | -2 | 6
O=C(C1CCCN(c2ncnc3c2nc2n3CCCCC2)C1)N1CCN(c2ccc(Cl)cc2)CC1 (centres undefined) | 16 | -5 | 10 | 8 | 0 | 2
O=C(Cn1cc(SCc2ccc(Cl)cc2)c2ccccc21)N1CCOCC1 | 28 | 18 | 0 | 7 | -1 | 25*
COc1cc(CNc2ccc(N3CCCC3)cc2)cc(Cl)c1OC | 34 | 33 | 10 | 28* | -4 | 7
Cc1ccc2c(CN3CCC(C)CC3)cc(=O)oc2c1C | 12 | · | 0 | · | 1 | 3
CC12CCC(C3NC(=S)NN=C31)C2(C)C (centres undefined) | · | · | 5 | · | 1 | 6
CC(=O)N1CCN(c2ccc(Oc3ccc([N+](=O)[O-])c(C(F)(F)F)c3)cc2)CC1 | 22 | 20 | 4 | 25* | -7 | 7
O=C(CN1CCN(C(=O)c2cccc(S(=O)(=O)N3CCCC3)c2)CC1)Nc1cccc(F)c1 | 1 | · | 2 | · | -5 | -4
O=C(N/N=C/C(Br)=C/c1ccccc1)NC1CCCCC1 | 37 | 10 | 9 | 25 | -4 | -4
CCOC(=O)C1=C(CSc2nc3c(cc2C#N)CN(C)CC3)OC(N)=C(C#N)C1c1ccccc1 (centres undefined) | 12 | 16 | 9 | 17 | 11 | 6
CCOc1ccc(OCC(=O)Nc2ccc(N3CCCCC3)cc2)cc1 | -1 | -1 | 10 | 6 | 2 | 11
COc1ccc(NC(=O)C2CCC2)cc1S(=O)(=O)N1CCOCC1 | -2 | 13 | 1 | -6 | -2 | -2
O=c1cc(-c2ccccc2)[nH]n1-c1nc2ccccc2[nH]1 | 22 | -1 | 8 | 9 | 5 | 3
Cc1noc(C)c1COC(=O)c1ccc(N(C)C)cc1 | -10 | 10 | -4 | 4 | 0 | 3
C#CCOCCOCCOCCNc1nc(N2CCN(C(=O)CCCCCCCCCCNC(=O)[C@H](CCCCN)n3cc(C[C@@H](C)CC)nn3)CC2)nc(N2CCN(C(=O)CCCCCCCCCCNC(=O)[C@@H]([C@H](C)O)n3cc(C)nn3)CC2)n1 | 58* | 35 | 2 | -1 | 5 | -1
OC(CNC1Cc2ccccc2C1)c1ccccc1 (centres undefined) | -2 | 2 | 1 | 8 | 2 | 7
COc1ccc2cc3c(N)c(C(=O)NCc4ccco4)sc3nc2c1 | 2 | 23 | 1 | 8 | 10 | -1
Cc1ccccc1NS(=O)(=O)c1ccc(C)c(C(=O)N2CCOCC2)c1 | 4 | 0 | 4 | 34* | -3 | -1
